Screens as filed in PubChem BioAssay.
Hits are enriched below; roughly 6.8% of the tested compounds scored in any of these assays.
AI-2 QS modul = modulators of Vibrio harveyi AI-2 quorum sensing system | 300,000 tested, 0.4% active | AID 2094 | activity change, % at 7.5 µM | Vibrio harveyi JMH597 AI-2 luminescence/OD600 ratio, 9 h; hits give low values; strain lacks LuxN and CqsS sensors; 0 = neutral-control median; in the data active = activity change below about -75%, passing the limit was not always enough; inconclusive = no clear call, values can overlap the other calls;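 also: luminescence divided by OD600 gain over 9 h not by final OD600 alone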
ALR H2O2 inh = human ALR oxidase inhibition via reduced H2O2 | purified ALR, DTT oxidation, H2O2 HRP-luminol luminescence | inhibition, % (test concentration not listed) | 290,000 tested, 3.8% active | AID 485317;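 active = mean replicate inhibition above about 79%, with every replicate also reaching it, limit read from the data; inconclusive = only one of the two criteria met; inactive = mean below limit and not every replicate reaching it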
Target sequence (P55789 whole entry, looked up): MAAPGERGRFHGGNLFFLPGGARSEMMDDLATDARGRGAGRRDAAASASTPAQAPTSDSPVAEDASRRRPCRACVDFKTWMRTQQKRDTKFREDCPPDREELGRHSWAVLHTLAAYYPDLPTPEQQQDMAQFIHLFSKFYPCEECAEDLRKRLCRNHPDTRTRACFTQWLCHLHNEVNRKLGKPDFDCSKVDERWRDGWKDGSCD
HCV core dimer = HCV core protein dimerization inhibition; TR-FRET GST/Flag-core106 dimerization, 1536-well; inhibition, % at 5 µM; 300,000 tested, 0.33% active; AID 1899;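 active = inhibition above the mean of all tested compounds plus 3 SD, set per screening campaign, cut at about 45% in these data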
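Assay system: tagged HCV core106 pair (GST and Flag); medium: KF-containing HEPES buffer, pH 7.45, DTT, CHAPS, BSA; also added: Eu donor and XL665 acceptor anti-tag antibodies; dosing: 5 µM single dose; timing: compound-protein-antibody incubation 4 h at 22.5 °C; signal: TR-FRET 671 and 617 nm emission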
PHOSPHO1 block = blocks human PHOSPHO1 phosphatase activity; inhibition, % at 13.3 µM; recombinant PHOSPHO1, absorbance phosphatase assay; Q8TCT1; 290,000 tested, 1.1% active; AID 1565; in the data active = inhibition above about 60%
Target sequence (Q8TCT1 whole entry, looked up): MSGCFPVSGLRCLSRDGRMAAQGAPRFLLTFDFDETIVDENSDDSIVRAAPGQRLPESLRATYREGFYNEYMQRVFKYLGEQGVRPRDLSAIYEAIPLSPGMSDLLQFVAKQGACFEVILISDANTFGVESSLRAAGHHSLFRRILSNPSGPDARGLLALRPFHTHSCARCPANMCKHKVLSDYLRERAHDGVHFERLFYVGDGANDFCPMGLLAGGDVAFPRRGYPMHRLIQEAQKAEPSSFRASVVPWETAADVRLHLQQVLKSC
HSF-1 act = increases HSF-1 driven luciferase reporter signal. activation, % at 9 µM. AID 504408. NIH3T3-HGL HSF-1 luciferase reporter, MG132, 8 h; 100% = twice DMSO control signal. 300,000 tested, 1.7% active;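 active = mean replicate activation of at least 50% with a set share of replicates each reaching 50%; inconclusive = only one of those two conditions met; inactive = mean below 50% and too few replicates reaching it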;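 also: 0% = median of the neutral control wells and 100% = twice that signal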
HSF1 inhib = HSF1 inhibition; NIH3T3-HGL HSE-luciferase, MG132-induced, luminescence 8 h; hits give low values; activity change, negative = inhibition, % at 7.5 µM (by protocol); 300,000 tested, 0.77% active;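 active = more than half of replicate wells show activity change below -50%, luminescence cut by over half; inconclusive = some wells, but at most half, below -50%; inactive = no replicate well below -50%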;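 also: luciferase reports HSF-1 transcriptional activity via heat shock element; 0% = median of DMSO wells and -100% = zero luminescence signal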
Starred values were filed as active, the others as inactive; ? = inconclusive; nt = not tested or not shown.

SMILES	AI-2 QS modul	ALR H2O2 inh	HCV core dimer	PHOSPHO1 block	HSF-1 act	HSF1 inhib
CCOC(=O)CN(C)C(=O)C1CCCN1C(=O)OC(C)(C)C (stereo unspecified)	10	-10	8	nt	-6	3
Clc1cccc(C2Nc3cccc4cccc(c34)N2)c1	21	12	47*	30	22	-4
Cc1ccc(C(c2sc3ncnn3c2O)N2CCC(C)CC2)cc1 (stereo unspecified)	26	?	-3	-7	-4	3
Cc1ccc(-c2ccccc2NC(=O)CS(=O)CC(=O)Nc2ccc(C)c(Cl)c2)o1 (stereo unspecified)	15	99*	0	-15	41	22
COC(=O)c1ccccc1C(=O)N1CCCC(C(=O)c2ccc(OC)c(OC)c2)C1 (stereo unspecified)	29	-21	-3	22	14	-1
COC(=O)CSc1nc(N)c(C#N)c(-c2ccco2)c1C#N	-5	nt	1	35	8	-4
CN=C1S/C(=C\c2ccc(O)c(OC)c2)C(=O)N1C	9	75	-12	nt	32	16
O=C(CCSc1nnc(-c2ccco2)o1)N1CCOCC1	24	nt	4	16	-21	-1
CCCCOc1ccc(N2CC(C(=O)NCCc3ccc(OC)c(OC)c3)CC2=O)cc1 (stereo unspecified)	16	-5	3	-5	-87	-82*
Cn1nnnc1Sc1ncnc2scc(-c3ccccc3Br)c12	nt	-4	nt	nt	nt	nt
c1cnc(N2CCN(c3cnccn3)CC2)nc1	4	-1	-3	28	10	2
Cc1cc(C(=O)Nc2cc(Br)ccc2O)on1	0	8	-3	-4	29	15
CC(C)Cn1c(N)c(C(=O)CCl)c(=O)n(C)c1=O	22	98*	-10	-1	8	-1
Cc1cc(C)n2cc(CSc3nnc(N)s3)nc2n1	52	21	-3	71*	-12	-1
CCc1cc(-c2n[nH]c(=S)n2Cc2ccccc2)cs1	-19	92*	-2	92*	nt	nt
N#Cc1c(SCC(=O)Nc2nccs2)sc2c(O)cc(=O)[nH]c12	53	99*	-33	-20	-12	4
S=c1nc[nH]c2nc[nH]c12	-154*	9	-7	-26	-16	-6
Cc1ccc(NCC(=O)Nc2cccc(S(=O)(=O)N(C)C)c2)c(Cl)c1	26	-4	4	-12	-9	-7
CCCC(c1nnnn1C(C)(C)C)N1CCN(Cc2ccccc2OC)CC1 (stereo unspecified)	6	-5	0	6	20	4
C/C(N)=C(/C#N)C(=O)CSc1ccc2c(c1)OCCO2	16	23	-5	-16	40	31
O=C(N/N=C/C(Br)=C/c1ccccc1)c1cccnc1	-3	-9	1	-5	82*	71
Cc1ccc(S(=O)(=O)Nc2ccccc2CNC2CCCCC2)cc1	37	1	1	13	5	10
Cc1ccccc1NC(=O)Cn1c(CCC(=O)O)ccc1-c1cccs1	18	16	-3	9	1	2
COc1cc(OC)cc(C(=O)NNc2nc3cc4c(cc3s2)OCO4)c1	-18	?	-14	-18	23	18
CC1(C)CC(Nc2ccc(Nc3ccccc3)cc2)CC(C)(C)N1	25	99*	nt	-106	5	-3
SMILES	AI-2 QS modul	ALR H2O2 inh	HCV core dimer	PHOSPHO1 block	HSF-1 act	HSF1 inhib
CCCc1cc(NC(=O)CCl)n(-c2ccccc2)n1	33	97*	-3	34	11	9
COc1cc(C2Oc3ccccc3C=C2[N+](=O)[O-])cc(OC)c1OC (stereo unspecified)	nt	nt	nt	28	nt	nt
CCc1ccc(OCC(=O)N/N=C\c2ccco2)c([N+](=O)[O-])c1	21	96*	54*	-5	3	15
Cc1cccc(NC(=O)Nc2cnccn2)c1	18	1	-6	6	-5	1
CCc1cccc(NC(=O)c2sc3nc4n(c(=O)c3c2C)CCC4)c1	0	3	0	47	55*	43
Cc1ccnc(NC(=O)c2ccc(S(=O)(=O)N3CCCCCC3)cc2)c1	13	-6	-1	nt	1	6
Cn1c(=O)c2c(nc(N/N=C/c3cccs3)n2Cc2ccccc2)n(C)c1=O	21	96*	-1	-21	38	6
O=C(N/N=C/C=C/c1ccc([N+](=O)[O-])cc1)c1cccs1	10	-5	49*	6	20	-1
COCc1cc(=O)[nH]c(-c2ccccc2OC(F)(F)F)n1	16	1	-1	12	-1	-3
NC(=O)c1ccc(NC(=O)CCC(=O)N2CCN(S(=O)(=O)c3ccc(Cl)cc3)CC2)cc1	11	-4	2	22	-1	-1
Cc1cc(NC(=O)C2CCCCC2)ccc1NC(=O)c1ccccc1Cl	21	-4	-2	-5	3	3
CN(C)c1ccc(/C=N/NC(=O)c2sccc2-n2cccc2)cc1	19	99*	2	28	42	30
CN(C)C(=O)c1cc(C(=O)Cc2ccccc2)c[nH]1	10	-6	5	6	16	-4
COc1ccc(C(=O)O)cc1S(=O)(=O)Nc1ccc(N2CCCCC2)cc1	nt	96*	nt	nt	nt	nt
O=C(CSc1ccc(-c2ccncc2)nn1)c1ccc(Cl)cc1	20	-9	4	-14	1	-2
CCOC(=O)Cc1csc(NC(=O)CSc2nnc(-c3ccncc3)n2Cc2ccco2)n1	9	97*	7	nt	8	2
O=C(COc1ccc(F)cc1)N(Cc1cccc(Br)c1)C1CCS(=O)(=O)C1 (stereo unspecified)	-1	-8	-6	65*	21	-1
Oc1ccc(-c2csc(-c3cccnc3)n2)cc1O	3	5	-6	19	42	26
CC(C)c1ccc(CN(C(=O)c2cc3ccccc3oc2=O)C2CCS(=O)(=O)C2)cc1 (stereo unspecified)	10	0	4	8	-12	5
N#Cc1c(N)oc(-c2ccco2)c1-c1ccco1	17	-85	-17	26	11	0
COc1cc(NC(=O)COC(=O)CO/N=C(\C)c2ccc3c(c2)OCO3)cc(OC)c1	nt	-7	nt	nt	nt	nt
O=C(N/N=C/C=C/c1ccco1)c1ccncc1	-10	-6	-2	-8	-1	3
